The source made the active and inactive calls. The calls are words filed in the database; no cut-off is given here.
Assays:
MV4-11 = test: Growth inhibition of human MV4-11 cells after 96 hrs by CCK8 assay; type: functional, cell-based; conditions: MV4-11, 96 h
MOLM-13 = test: Growth inhibition of human MOLM13 cells after 96 hrs by CCK8 assay; type: functional, cell-based; conditions: MOLM-13, 96 h
RS4-11 [1] = test: Growth inhibition of human RS4:11 cells after 96 hrs by CCK8 assay; type: functional, cell-based; conditions: RS4-11, 96 h
RS4-11 [2] = test: Induction of apoptosis in human RS4:11 cells assessed as PARP cleavage at 0.1 to 10 nM after 24 hrs by Western blot analysis; type: functional, cell-based
Outline: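 Cells (1.5–2×10^6/well) were treated for 24 h, washed in cold PBS and lysed in RIPA with protease inhibitors. 20 µg lysate was run on 4–20% or 4–12% gels and transferred to PVDF. Blots were probed for cleaved PARP and cleaved caspase 3, with GAPDH as loading control. Detection by ECL.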

[3] = biological target: Bromodomain-containing protein 4 (Homo sapiens, UniProt O60885)
[4] = biological target: T1, Protein cereblon/Bromodomain-containing protein 4/Cullin-4A (Homo sapiens) (UniProt O60885+Q96SW2+Q13619); test: Protac activity at cereblon/cullin 4A/BRD4 in human RS4:11 cells assessed as BRD4 degradation by Western blot analysis; type: cell-based
[5] = biological target: T2, Protein cereblon/Bromodomain-containing protein 2/Cullin-4A (Homo sapiens) (UniProt P25440+Q96SW2+Q13619); test: Protac activity at cereblon/cullin 4A/BRD2 in human RS4:11 cells assessed as BRD2 degradation by Western blot analysis; type: cell-based
[6] = biological target: T3, Protein cereblon/Bromodomain-containing protein 3/Cullin-4A (Homo sapiens) (UniProt Q15059+Q96SW2+Q13619); test: Protac activity at cereblon/cullin 4A/BRD3 in human RS4:11 cells in assessed as BRD3 degradation by Western blot analysis; type: cell-based
[7] = biological target: T3, Protein cereblon/Bromodomain-containing protein 3/Cullin-4A (Homo sapiens); test: Protac activity at cereblon/cullin 4A/BRD3 in human RS4:11 cells in assessed as BRD3 degradation at 0.1 nM after 3 hrs by Western blot analysis; type: cell-based
[8] = biological target: T1, Protein cereblon/Bromodomain-containing protein 4/Cullin-4A (Homo sapiens); test: Protac activity at cereblon/cullin 4A/BRD4 in human RS4:11 cells assessed as BRD4 degradation at 0.1 nM after 3 hrs by Western blot analysis; type: cell-based
[9] = biological target: Protein cereblon/Bromodomain-containing protein 4/Bromodomain-containing protein 3/Bromodomain-containing protein 2 (Homo sapiens) (UniProt P25440+O60885+Q15059+Q96SW2); test: Protac activity at cereblon/cullin 4A/BET in human RS4:11 cells assessed as reduction in c-myc protein levels at 0.1 nM after 3 hrs by Western blot analysis; type: cell-based
[10] = biological target: T2, Protein cereblon/Bromodomain-containing protein 2/Cullin-4A (Homo sapiens); test: Protac activity at cereblon/cullin 4A/BRD2 in human RS4:11 cells assessed as BRD2 degradation at 0.1 nM after 3 hrs by Western blot analysis; type: cell-based
[11] = biological target: T3, Protein cereblon/Bromodomain-containing protein 3/Cullin-4A (Homo sapiens); test: Protac activity at cereblon/cullin 4A/BRD3 in human RS4:11 cells assessed as BRD3 degradation at 1 to 10 uM after 3 to 24 hrs by Western blot analysis; type: cell-based
Outline: (§1)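 Cells are used within two months of thawing. […] 1.5–2×10^6 cells/well are treated for 3 h or 24 h, then lysed in RIPA with protease inhibitors. 20 µg lysate is blotted to PVDF and probed with rabbit polyclonal anti-BRD2 or anti-BRD3. GAPDH is the loading control, detected by ECL.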

[12] = biological target: T3, Protein cereblon/Bromodomain-containing protein 3/Cullin-4A (Homo sapiens); test: Protac activity at cereblon/cullin 4A/BRD3 in human MV4-11 cells assessed as BRD3 degradation at 1 to 10 uM after 3 to 24 hrs by Western blot analysis; type: cell-based; outline: as §1
RS4-11 [13] = test: Induction of apoptosis in human RS4:11 cells assessed as PARP cleavage at 10 uM after 24 hrs by Western blot analysis; type: functional, cell-based
[14] = biological target: T2, Protein cereblon/Bromodomain-containing protein 2/Cullin-4A (Homo sapiens); test: Protac activity at cereblon/cullin 4A/BRD2 in human RS4:11 cells assessed as induction of BRD2 degradation at 0.1 to 1 uM after 3 to 24 hrs by Western blot analysis; type: cell-based
[15] = biological target: T3, Protein cereblon/Bromodomain-containing protein 3/Cullin-4A (Homo sapiens); test: Protac activity at cereblon/cullin 4A/BRD3 in human RS4:11 cells in assessed as BRD3 degradation at 0.1 to 1 uM after 3 to 24 hrs by Western blot analysis; type: cell-based
[16] = biological target: T1, Protein cereblon/Bromodomain-containing protein 4/Cullin-4A (Homo sapiens); test: Protac activity at cereblon/cullin 4A/BRD4 in human RS4:11 cells assessed as BRD4 degradation at 0.1 to 1 uM after 3 to 24 hrs by Western blot analysis; type: cell-based

T3 sequence (Q13619 whole entry, looked up): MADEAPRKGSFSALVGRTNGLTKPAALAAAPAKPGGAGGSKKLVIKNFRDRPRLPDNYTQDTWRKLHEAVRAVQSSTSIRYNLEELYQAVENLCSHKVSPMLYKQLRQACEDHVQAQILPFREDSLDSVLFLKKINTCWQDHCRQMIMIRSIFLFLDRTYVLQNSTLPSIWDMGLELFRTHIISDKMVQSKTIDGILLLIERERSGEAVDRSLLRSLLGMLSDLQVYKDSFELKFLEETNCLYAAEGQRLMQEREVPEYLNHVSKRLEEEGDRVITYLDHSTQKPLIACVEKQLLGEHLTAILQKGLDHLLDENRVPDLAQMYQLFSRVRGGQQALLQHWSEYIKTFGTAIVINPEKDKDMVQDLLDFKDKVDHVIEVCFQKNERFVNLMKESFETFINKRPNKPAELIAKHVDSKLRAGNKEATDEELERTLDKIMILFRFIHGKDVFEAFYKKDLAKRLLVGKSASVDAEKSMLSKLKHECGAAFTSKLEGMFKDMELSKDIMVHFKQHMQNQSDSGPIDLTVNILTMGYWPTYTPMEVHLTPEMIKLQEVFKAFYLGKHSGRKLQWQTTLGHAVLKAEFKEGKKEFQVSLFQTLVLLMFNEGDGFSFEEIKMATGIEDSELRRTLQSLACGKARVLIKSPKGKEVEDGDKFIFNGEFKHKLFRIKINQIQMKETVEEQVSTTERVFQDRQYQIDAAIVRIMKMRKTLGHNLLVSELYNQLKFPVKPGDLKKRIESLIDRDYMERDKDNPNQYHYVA
T3 sequence (Q15059 whole entry, looked up): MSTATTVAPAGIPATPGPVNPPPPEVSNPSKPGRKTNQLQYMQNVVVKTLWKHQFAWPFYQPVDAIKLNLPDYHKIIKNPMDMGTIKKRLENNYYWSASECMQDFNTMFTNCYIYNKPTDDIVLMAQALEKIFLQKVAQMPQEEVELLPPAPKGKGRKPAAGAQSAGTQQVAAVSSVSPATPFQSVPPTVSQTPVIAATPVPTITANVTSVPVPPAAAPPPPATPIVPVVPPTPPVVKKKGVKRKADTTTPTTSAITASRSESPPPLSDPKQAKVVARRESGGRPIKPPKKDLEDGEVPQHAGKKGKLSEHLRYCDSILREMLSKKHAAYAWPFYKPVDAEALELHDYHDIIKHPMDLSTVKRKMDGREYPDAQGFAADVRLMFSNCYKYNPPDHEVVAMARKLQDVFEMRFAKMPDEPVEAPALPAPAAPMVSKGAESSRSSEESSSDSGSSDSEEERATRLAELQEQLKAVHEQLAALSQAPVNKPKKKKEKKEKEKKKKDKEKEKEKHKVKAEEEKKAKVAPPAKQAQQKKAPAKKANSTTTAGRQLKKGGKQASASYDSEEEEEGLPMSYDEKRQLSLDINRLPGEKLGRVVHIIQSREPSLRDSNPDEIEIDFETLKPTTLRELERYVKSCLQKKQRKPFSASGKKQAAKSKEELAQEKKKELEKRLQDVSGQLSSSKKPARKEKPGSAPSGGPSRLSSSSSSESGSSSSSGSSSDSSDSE
T3 sequence (Q96SW2 whole entry, looked up): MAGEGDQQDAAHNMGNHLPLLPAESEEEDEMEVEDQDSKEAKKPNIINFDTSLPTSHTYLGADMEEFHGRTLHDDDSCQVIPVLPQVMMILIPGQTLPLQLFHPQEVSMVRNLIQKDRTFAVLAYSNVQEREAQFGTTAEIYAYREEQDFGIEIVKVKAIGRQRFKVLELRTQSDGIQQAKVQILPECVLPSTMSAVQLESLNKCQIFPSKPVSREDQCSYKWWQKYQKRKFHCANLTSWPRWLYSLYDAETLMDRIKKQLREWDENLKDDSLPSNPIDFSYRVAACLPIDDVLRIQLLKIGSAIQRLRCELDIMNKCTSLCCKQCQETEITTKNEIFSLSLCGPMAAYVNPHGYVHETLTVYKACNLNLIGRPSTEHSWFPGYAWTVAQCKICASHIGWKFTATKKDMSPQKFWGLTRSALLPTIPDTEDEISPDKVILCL
T2 sequence (P25440 whole entry, looked up): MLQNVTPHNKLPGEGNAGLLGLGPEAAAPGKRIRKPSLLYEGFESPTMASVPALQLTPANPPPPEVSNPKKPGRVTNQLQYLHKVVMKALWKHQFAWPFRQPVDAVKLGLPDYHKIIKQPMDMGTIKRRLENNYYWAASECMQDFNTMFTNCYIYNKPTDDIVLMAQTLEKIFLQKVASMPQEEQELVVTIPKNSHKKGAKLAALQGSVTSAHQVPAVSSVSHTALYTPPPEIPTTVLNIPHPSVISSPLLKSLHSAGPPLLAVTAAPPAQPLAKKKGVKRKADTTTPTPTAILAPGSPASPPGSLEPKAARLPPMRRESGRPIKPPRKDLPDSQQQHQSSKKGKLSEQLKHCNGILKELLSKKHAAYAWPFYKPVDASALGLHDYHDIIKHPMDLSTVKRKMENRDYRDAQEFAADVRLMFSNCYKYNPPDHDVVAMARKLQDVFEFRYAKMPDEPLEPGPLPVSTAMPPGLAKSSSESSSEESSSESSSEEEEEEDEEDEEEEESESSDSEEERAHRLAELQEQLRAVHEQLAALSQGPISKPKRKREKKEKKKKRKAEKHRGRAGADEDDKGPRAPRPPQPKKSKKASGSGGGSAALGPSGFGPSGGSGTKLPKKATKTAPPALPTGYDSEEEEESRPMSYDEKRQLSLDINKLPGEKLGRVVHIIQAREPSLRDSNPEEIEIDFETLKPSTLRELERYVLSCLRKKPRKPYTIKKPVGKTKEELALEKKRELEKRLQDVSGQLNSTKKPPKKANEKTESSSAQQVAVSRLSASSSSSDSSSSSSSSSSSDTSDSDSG
T2 sequence (Q13619 whole entry, looked up): as the sequence (Q13619 whole entry, looked up) above
T2 sequence (Q96SW2 whole entry, looked up): as the sequence (Q96SW2 whole entry, looked up) above
Protein cereblon/Bromodomain-containing protein 4/Bromodomain-containing protein 3/Bromodomain-containing protein 2 (Homo sapiens), sequence (P25440 whole entry, looked up, other chains not shown): as the sequence (P25440 whole entry, looked up) above
Protein cereblon/Bromodomain-containing protein 4/Bromodomain-containing protein 3/Bromodomain-containing protein 2 (Homo sapiens), sequence (Q15059 whole entry, looked up, other chains not shown): as the sequence (Q15059 whole entry, looked up) above
Protein cereblon/Bromodomain-containing protein 4/Bromodomain-containing protein 3/Bromodomain-containing protein 2 (Homo sapiens), sequence (Q96SW2 whole entry, looked up, other chains not shown): as the sequence (Q96SW2 whole entry, looked up) above

| IC50 (MV4-11) | IC50 (MOLM-13) | IC50 (RS4-11 [1]) | SMILES | other results |
| --- | --- | --- | --- | --- |
| 25.8 nM | 183 nM | 43.7 nM | Cc1nnc2n1Cc1sc(C#Cc3cnn(CCCC#Cc4cccc5c4CN(C4CCC(=O)N(C)C4=O)C5=O)c3)c(Cc3ccccc3)c1OC2 (centres undefined) |  |
| 0.47 nM | 2.23 nM | 0.379 nM | Cc1nnc2n1Cc1sc(C#Cc3cnn(CCNc4cccc5c4C(=O)N(C4CCC(=O)NC4=O)C5=O)c3)c(Cc3ccccc3)c1OC2 (centres undefined) | Activity (RS4-11 [2]): Active |
|  |  |  | Cc1nnc2n1-c1sc(C3CCOCC3)c(Cc3ccccc3)c1COC2 | IC50 [3]: 8100 nM; Ki [3]: 2800 nM |
|  |  |  | Cc1nnc2n1-c1scc(Cc3ccccc3)c1COC2 | IC50 [3]: 2300 nM; Ki [3]: 820 nM |
| 19.7 nM | 311 nM | 20.8 nM | Cc1nnc2n1Cc1sc(C#Cc3cnn(COc4cccc5c4C(=O)N(C4CCC(=O)NC4=O)C5=O)c3)c(Cc3ccccc3)c1OC2 (centres undefined) | Activity [4]: Dose-dependent effect; Activity [5]: Dose-dependent effect; Activity [6]: Dose-dependent effect |
| 0.0654 nM | 0.19 nM | 0.02 nM | Cc1nnc2n1Cc1sc(C#Cc3cnn(CCCCNc4cccc5c4C(=O)N(C4CCC(=O)NC4=O)C5=O)c3)c(Cc3ccccc3)c1OC2 (centres undefined) | Activity [7]: Active; Activity [8]: Active; Activity [9]: Active; Activity [10]: Active; Activity (RS4-11 [2]): Active |
|  |  |  | Cc1nnc2n1-c1sc(C#N)c(Cc3ccccc3)c1COC2 | IC50 [3]: 720 nM; Ki [3]: 250 nM |
| 0.138 nM | 0.56 nM | 0.038 nM | Cc1nnc2n1Cc1sc(C#Cc3cnn(CCCNc4cccc5c4C(=O)N(C4CCC(=O)NC4=O)C5=O)c3)c(Cc3ccccc3)c1OC2 (centres undefined) | Activity [7]: Active; Activity [8]: Active; Activity [10]: Active; Activity (RS4-11 [2]): Active |
|  |  |  | Cc1nnc2n1-c1sc(C#Cc3cnn(C)c3)c(Cc3ccccc3)c1COC2 | Activity [11]: Active; Activity [12]: inactive; Activity (RS4-11 [13]): Active |
| 0.14 nM | 0.53 nM | 0.081 nM | Cc1nnc2n1Cc1sc(C#Cc3cnn(CCCCCc4cccc5c4CN(C4CCC(=O)NC4=O)C5=O)c3)c(Cc3ccccc3)c1OC2 (centres undefined) |  |
| 0.72 nM | 1.6 nM | 0.39 nM | Cc1nnc2n1Cc1sc(C#Cc3cnn(CCCC#Cc4cccc5c4C(=O)N(C4CCC(=O)NC4=O)C5=O)c3)c(Cc3ccccc3)c1OC2 (centres undefined) |  |
|  | 0.18 nM | 0.0012 nM | Cc1nnc2n1Cc1sc(C#Cc3cnn(CCCCNc4cccc5c4CN(C4CCC(=O)NC4=O)C5=O)c3)c(Cc3ccccc3)c1OC2 (centres undefined) |  |
|  |  |  | Cc1sc2c(c1C)COCc1nnc(C)n1-2 | IC50 [3]: 4400 nM; Ki [3]: 1500 nM |
| 0.092 nM | 0.19 nM | 0.02 nM | Cc1nnc2n1Cc1sc(C#Cc3cnn(CCCCCNc4cccc5c4C(=O)N(C4CCC(=O)NC4=O)C5=O)c3)c(Cc3ccccc3)c1OC2 (centres undefined) | Activity [7]: Active; Activity [8]: Active; Activity [9]: Active; Activity [10]: Active; Activity (RS4-11 [2]): Active |
| > 1000 nM | > 1000 nM | > 1000 nM | Cc1nnc2n1Cc1sc(C#Cc3cnn(-c4cccc5c4C(=O)N(C4CCC(=O)NC4=O)C5=O)c3)c(Cc3ccccc3)c1OC2 (centres undefined) | Activity [14]: inactive; Activity [15]: inactive; Activity [16]: inactive |
| 0.035 nM | 0.51 nM | 0.025 nM | Cc1nnc2n1Cc1sc(C#Cc3cnn(CCCNc4cccc5c4CN(C4CCC(=O)NC4=O)C5=O)c3)c(Cc3ccccc3)c1OC2 (centres undefined) |  |
